MC4R antag cAMP: blocks human MC4R cAMP signaling. P32245. MC4R-expressing cells, MTII-stimulated cAMP, LANCE TR-FRET. inhibition, % at 6.5 µM. 360,000 tested, 0.48% active. AID 540295;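 active means inhibition above its plate's cutoff, the mean of tested wells on that plate plus 3 SD, cut at about 29% in these data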;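 further: 0% = Melanotan II alone and 100% = Melanotan II plus saturating MCL0020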
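Assay system: human MC4R-expressing U2OS cells; reagent: Melanotan II stimulation of cells; dosing: 6.5 µM single dose; timing: compound 30 min, challenge 1 h, detection 1 h; signal: TR-FRET cAMP assay; replicates: one well per compound, no replicates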
aDG glyco act: alpha-DG glycosylation activation; Pro5-aDG cells, alpha-DG glycosylation AlphaScreen (IIH6); 0% Pro5, 100% B10-LARGE cell signal; activation, % at 10 µM; 360,000 tested, 0.22% active; AID 624168;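 active means activation of at least 8% versus controls, or a plate z-score of at least 8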;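 further: Pro5 are CHO cells carrying HIG-tagged alpha-DG that lacks glycosylation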
NTR1 agonist: NTR1 (human) agonism; P30989; NTR1-U2OS beta-arrestin-GFP spot imaging, agonist mode; activation, % at 20 µM; 330,000 tested, 0.17% active;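 active means activation at or above 40% of the spot to cytoplasm intensity ratio, with at least 20 cells analyzed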;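 further: 0% = DMSO without peptide and 100% = 100 nM NTR1 peptide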
H9c2 TAG inh: reduces triacylglycerol accumulation in H9c2 cells. inhibition, % at 12.5 µM. Nile Red lipid (TAG) fluorescence; cells loaded with 200 µM oleic acid. AID 651582. 230,000 tested, 0.66% active;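 active means pattern-corrected inhibition of lipid staining of at least 50% with the nuclear-stain viability signal not falling by more than 50%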;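 further: 0% = DMSO wells and 100% = triacsin C control wells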
MC4R ag barr: activates human MC4R beta-arrestin recruitment; U2OS MC4R beta-arrestin complementation, luminescence; percent of melanotan II response, DMSO zero; activation, % at 8.9 µM; 360,000 tested, 0.98% active; AID 540308;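 active means activation above a per-plate cutoff, the mean activation of sample wells on that plate plus 3 SD, cut at about 8% in these data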
Tb MetRS inh: Trypanosoma brucei MetRS inhibition; purified T. brucei MetRS, ATP depletion, Kinase-Glo luminescence; AID 624268; 360,000 tested, 0.4% active; inhibition, % at 11.9 µM;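 active means inhibition above a per-plate cutoff of the control wells' mean inhibition plus 3 SD, cut at about 5.5% in these data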;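 further: 0% = DMSO wells median and 100% = median of wells with control inhibitor compound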
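Test system – parasite MetRS enzyme · Reagent – substrates ATP, L-methionine and bulk Escherichia coli tRNA · Doses – 11.9 µM compound single dose, 0.9% DMSO · Times – 15 min enzyme-compound preincubation, 2 h reaction, 10 min detection, 25 °C · Signal – Kinase-Glo luminescence, ATP depletion format · Controls – DMSO-only wells as low control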
MC4R barr ag: human MC4R beta-arrestin agonism confirmation | shares compounds with MC4R ag barr | U2OS MC4R beta-arrestin recruitment, luminescence; scaled DMSO 0%, Melanotan II 100% | activation, % at 8.9 µM | 2,400 tested, 31% active;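 active means mean activation across replicates above the hit cutoff set in the earlier primary screen, cut at about 8% in these data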
MOR DOR agonist: activates mu-delta opioid heterodimer, MC4R agonist counter-screen; shares compounds with MC4R ag barr; U2OS PathHunter beta-arrestin, beta-gal luminescence; percent of deltorphin B response, DMSO zero; activation, % at 9.2 µM; 2,400 tested, 5.8% active; AID 602194;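 active means mean activation across replicates exceeds the hit threshold derived in the earlier primary screen, cut at about 18% in these data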;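 further: 100% = deltorphin B at 0.9 µM final and 0% = DMSO alone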
Target sequence (P35372 whole entry, looked up): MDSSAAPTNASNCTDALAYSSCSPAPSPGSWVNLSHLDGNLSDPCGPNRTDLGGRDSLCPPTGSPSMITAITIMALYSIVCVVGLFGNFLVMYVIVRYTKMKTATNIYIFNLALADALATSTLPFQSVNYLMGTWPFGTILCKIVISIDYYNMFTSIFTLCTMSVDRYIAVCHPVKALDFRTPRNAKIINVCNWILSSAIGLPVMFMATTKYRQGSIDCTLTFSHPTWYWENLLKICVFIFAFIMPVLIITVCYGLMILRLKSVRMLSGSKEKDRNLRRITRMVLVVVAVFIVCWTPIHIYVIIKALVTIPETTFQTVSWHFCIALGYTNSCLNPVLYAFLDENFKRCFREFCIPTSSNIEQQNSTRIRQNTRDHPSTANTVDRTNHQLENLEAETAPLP
Target sequence (P41143 whole entry, looked up): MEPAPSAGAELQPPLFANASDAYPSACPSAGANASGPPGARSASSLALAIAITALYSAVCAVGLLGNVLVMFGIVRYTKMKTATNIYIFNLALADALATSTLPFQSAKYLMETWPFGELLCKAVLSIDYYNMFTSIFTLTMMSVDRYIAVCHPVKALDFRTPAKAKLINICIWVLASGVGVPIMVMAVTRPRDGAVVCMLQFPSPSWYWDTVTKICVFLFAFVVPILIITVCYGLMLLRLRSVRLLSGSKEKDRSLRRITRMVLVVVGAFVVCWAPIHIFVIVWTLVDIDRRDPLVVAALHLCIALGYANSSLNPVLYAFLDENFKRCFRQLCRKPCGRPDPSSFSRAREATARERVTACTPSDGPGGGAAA
Starred values were filed as active, the others as inactive; · = not tested or not shown. Rows were chosen to be rich in hits. Some 2.4% of all compounds tested hit in one or more screens of this group.

SMILES	MC4R antag cAMP	aDG glyco act	NTR1 agonist	H9c2 TAG inh	MC4R ag barr	Tb MetRS inh	MC4R barr ag	MOR DOR agonist
CCOC(=O)Cc1csc(NC(=O)c2sc3nc4cc(C)ccc4cc3c2N)n1	11.3	0.2	3.3	·	38.9*	0.1	24.9*	2.5
COc1ccccc1/C=C1\SC(=S)N(CCC(=O)NCCCN2CCOCC2)C1=O	12.0	0.7	0.3	·	0.9	-0.5	·	·
CN1C(=O)/C(=C/c2ccc(OCc3ccccc3F)cc2)NC1=S	8.1	0.3	19.6	·	20.1*	-0.3	1.9	5.4
Nc1ccc2nc(-c3ccccn3)[nH]c2c1	5.3	-0.3	5.8	·	-0.3	-2.3	·	·
O=C(CCN1C(=O)/C(=C/c2ccccc2F)SC1=S)N[C@@H](CO)Cc1ccccc1	6.5	0.6	11.0	·	11.5*	-0.6	-3.0	4.8
COc1ccc(C(NC(=O)c2cc(OC)ccc2OC)c2ccccc2)cc1 (configuration not stated)	2.3	0.1	1.9	·	1.0	0.0	·	·
CCOc1ccc(Br)cc1S(=O)(=O)Nc1ccc(N2CCOCC2)cc1	-0.6	0.0	0.5	-8.7	-1.3	-0.3	·	·
CCN1C(=O)CS/C1=N\S(=O)(=O)c1ccc(Cl)cc1	5.0	-0.3	0.4	3.5	-1.9	-0.5	·	·
O=C(NCc1ccccc1)C1C(c2ccccc2)=Nc2ccccc2N1C(=O)c1cccnc1 (configuration not stated)	·	-0.2	·	·	·	-1.2	·	·
CCOc1ccc2nc(NC(=O)CS(=O)(=O)c3ccc(C)cc3)sc2c1	-10.1	-0.2	1.6	·	11.1*	-1.7	4.9	8.3
CC/C(=N/Nc1ccccc1)c1cnnc(-c2ccccc2)n1	4.5	-0.6	1.4	25.6	16.1*	-0.4	20.6*	2.4
COc1cc2c(-c3ccc(O)cc3)nc3c(c(C)nn3-c3ccccc3)c2cc1OC	3.2	1.0	·	·	10.1*	0.2	2.2	1.9
Cc1cccn2c(=O)c3cc(C(=O)NCCc4ccccc4)sc3nc12	-0.2	0.0	8.0	·	17.7*	0.2	13.0*	2.8
CC(=O)COc1cc2c(-c3cc4ccccc4o3)cc(=O)oc2cc1C	-9.2	-0.4	13.8	·	25.5*	-0.3	1.0	0.6
O=C1c2ccc3c4c(ccc(c24)C(=O)N1c1cccc(O)c1)CC3	-4.2	-0.2	-0.3	1.2	0.6	-0.9	·	·
CCc1cc2cc(C)ccc2nc1SCC(=O)NC1CCCC1	4.8	0.0	6.8	·	10.9*	-0.1	-0.6	7.9
Cc1ccc(O)c(-c2cc(-c3cccc(F)c3)n[nH]2)c1	-7.8	-0.2	9.9	-12.0	10.0*	-0.3	5.1	6.6
CC(C)(C)n1nnnc1C(c1cc2ccccc2o1)N1CCOCC1 (configuration not stated)	·	0.2	·	·	·	-1.4	·	·
CCCOc1ccc(F)cc1-c1cc(C(=O)Nc2ccc(OC)c(OC)c2)[nH]n1	3.0	-0.3	·	20.9	1.8	-0.2	·	·
CCOc1ccc(CCN2C(=O)C(=O)N([C@H](CCCN(C)Cc3ccccc3)CNCc3ccccc3)C[C@@H]2C(C)C)cc1	·	·	1.6	·	·	·	·	·
CC(=O)c1nn(-c2ccc(Cl)cc2)cc1C(=O)c1ccccc1	0.6	0.1	0.0	-0.5	18.3*	-0.4	3.8	16.0
Cc1ccc(C(=O)c2no[n+]([O-])c2C(=O)c2ccc(C)cc2)cc1	17.9	-0.2	8.1	51.9*	19.0*	-0.7	4.6	39.0*
FC(F)(F)c1cccc(N2CCN(C(=S)NC3CCCCC3)CC2)c1	0.7	0.7	3.0	5.6	-0.3	-0.2	·	·
COC(=O)[C@]12CCCCC=C1N(CCC1=CCCCC1)C(=O)[C@H](CC(=O)NCCCCc1ccccc1)C2	·	0.2	·	·	·	-2.1	·	·
COc1cc(NC(=O)C2=C(C)OCCS2)c(Cl)cc1C(=O)NCCN(C)C	-2.2	1.2	-0.6	·	0.6	-1.3	·	·
SMILES	MC4R antag cAMP	aDG glyco act	NTR1 agonist	H9c2 TAG inh	MC4R ag barr	Tb MetRS inh	MC4R barr ag	MOR DOR agonist
CCOC(=O)[C@]12CCCC=C1N(Cc1ccco1)C(=O)[C@H](CC(=O)NCc1cccc(C(F)(F)F)c1)C2	·	0.9	·	·	·	-0.7	·	·
CCOC(=O)c1c(C)[nH]c(C(=O)CSc2nc(C)cc(C)n2)c1C	-2.8	0.3	1.5	·	-3.3	-0.7	·	·
CC1=CC(C)(C)n2c(O)c(N=NC(N)=S)c3cccc1c32	9.3	-0.3	0.1	7.0	10.9*	-0.1	0.7	2.7
Cc1cc(NC(=O)CN2C(=O)S/C(=C\c3ccccc3)C2=O)no1	-3.2	0.1	2.1	·	26.0*	0.1	3.9	9.0
O=C(Cn1nc(-c2ccccc2)ccc1=O)Nc1ccc(NC(=O)c2ccccn2)cc1	9.1	-0.4	-1.0	14.6	13.8*	-0.3	21.9*	22.4*
CCOc1ccc2nc(NC(=O)CS(=O)(=O)c3ccccc3)sc2c1	0.8	1.0	-1.1	-1.4	-0.3	0.1	·	·
CN(C)CCCNC(=O)c1ccccn1	-1.7	0.3	-3.7	4.1	1.1	-0.4	·	·
COc1ccc(OC)c(NC(=O)c2cc3c(Cl)nc4ccccc4c3s2)c1	4.7	-0.2	6.9	·	27.8*	-0.5	6.0	19.1*
Fc1cccc(Cl)c1C1SCc2nc3ccccc3n21 (configuration not stated)	·	-0.3	·	·	·	-1.9	·	·
Oc1ccc(/C=N/Nc2cc(N3CCOCC3)nc(N3CCOCC3)n2)cc1	-20.8	0.0	0.9	·	4.0	-1.0	·	·
Cc1ccc(F)c(S(=O)(=O)NC(=O)C2(C)CCN2C(=O)c2ccc(C(F)(F)F)nc2C)c1 (configuration not stated)	-6.3	0.1	·	11.1	1.1	-0.2	·	·
CC(=O)Nc1cc(-c2ccc(N(C)C)cc2)cn2c(-c3ccc(F)cc3)cnc12	-8.0	-0.2	·	22.0	122.6*	-0.6	69.7*	3.3
Cc1ccc(NC(=O)C2CCN(S(=O)(=O)c3ccc(Cl)c(C(F)(F)F)c3)CC2)nc1	1.5	0.3	-0.1	-0.6	9.9*	-0.3	1.9	7.4
CNc1cc(-c2cc(OC)ccc2OC)ncn1	5.5	0.0	·	-4.0	0.8	0.4	·	·

Screening data deposited in PubChem BioAssay by several laboratories.
